Assay results from ChEMBL document CHEMBL1255521, “Identification and optimization of substituted 5-aminopyrazoles as potent and selective adenosine A1 receptor antagonists” (Bioorg Med Chem Lett, 2010).
The source made the active and inactive calls. The rule behind the calls is not given here.

Assays:
Adenosine receptor A1 = biological target: T1, Adenosine receptor A1 (Homo sapiens, UniProt P30542); assay: Antagonist activity at adenosine A1 receptor by cAMP assay; type: functional
T1 sequence (P30542 whole entry): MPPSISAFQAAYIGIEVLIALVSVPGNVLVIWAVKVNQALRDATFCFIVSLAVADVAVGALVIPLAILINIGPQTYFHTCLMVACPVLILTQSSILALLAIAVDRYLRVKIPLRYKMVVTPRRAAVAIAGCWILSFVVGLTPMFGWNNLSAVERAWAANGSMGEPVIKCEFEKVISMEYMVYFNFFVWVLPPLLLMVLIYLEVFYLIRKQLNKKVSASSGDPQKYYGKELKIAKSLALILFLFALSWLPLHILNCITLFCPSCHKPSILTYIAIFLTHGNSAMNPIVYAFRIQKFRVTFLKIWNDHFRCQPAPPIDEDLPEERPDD
Outline: (§1)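 cAMP functional assay run in antagonist mode at each receptor subtype, with IC50 values reported as means of three experiments.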

Adenosine receptor A2a = Adenosine receptor A2a (Homo sapiens, UniProt P29274); assay: Antagonist activity at adenosine A2A receptor by cAMP assay; type: functional; outline: as §1
Adenosine receptor A2a, sequence (P29274 whole entry): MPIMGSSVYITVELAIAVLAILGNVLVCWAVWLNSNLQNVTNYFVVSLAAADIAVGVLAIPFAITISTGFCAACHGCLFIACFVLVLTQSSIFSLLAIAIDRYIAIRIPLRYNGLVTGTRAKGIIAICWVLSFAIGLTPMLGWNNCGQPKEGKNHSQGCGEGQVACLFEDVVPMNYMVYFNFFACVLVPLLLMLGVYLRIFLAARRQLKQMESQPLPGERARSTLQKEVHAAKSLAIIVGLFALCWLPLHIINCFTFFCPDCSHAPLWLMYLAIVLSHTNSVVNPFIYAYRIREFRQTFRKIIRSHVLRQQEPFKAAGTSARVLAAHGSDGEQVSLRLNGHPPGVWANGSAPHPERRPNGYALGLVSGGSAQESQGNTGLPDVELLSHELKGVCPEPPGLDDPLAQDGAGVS

Adenosine receptor A2b = biological target: T2, Adenosine receptor A2b (Homo sapiens, UniProt P29275); assay: Antagonist activity at adenosine A2B receptor by cAMP assay; type: functional; outline: as §1
T2 sequence (P29275 whole entry): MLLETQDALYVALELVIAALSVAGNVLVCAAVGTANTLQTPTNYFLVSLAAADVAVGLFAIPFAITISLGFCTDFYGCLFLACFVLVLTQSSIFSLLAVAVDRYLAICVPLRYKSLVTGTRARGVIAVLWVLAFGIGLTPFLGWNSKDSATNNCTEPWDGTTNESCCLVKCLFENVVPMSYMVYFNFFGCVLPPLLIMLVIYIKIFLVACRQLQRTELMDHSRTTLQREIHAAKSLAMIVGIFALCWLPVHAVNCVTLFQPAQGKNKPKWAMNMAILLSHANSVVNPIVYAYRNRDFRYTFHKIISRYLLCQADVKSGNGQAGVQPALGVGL

Adenosine receptor A3 = biological target: T3, Adenosine receptor A3 (Homo sapiens, UniProt P0DMS8); assay: Antagonist activity at adenosine A3 receptor by cAMP assay; type: functional; outline: as §1
T3 sequence (P0DMS8 whole entry): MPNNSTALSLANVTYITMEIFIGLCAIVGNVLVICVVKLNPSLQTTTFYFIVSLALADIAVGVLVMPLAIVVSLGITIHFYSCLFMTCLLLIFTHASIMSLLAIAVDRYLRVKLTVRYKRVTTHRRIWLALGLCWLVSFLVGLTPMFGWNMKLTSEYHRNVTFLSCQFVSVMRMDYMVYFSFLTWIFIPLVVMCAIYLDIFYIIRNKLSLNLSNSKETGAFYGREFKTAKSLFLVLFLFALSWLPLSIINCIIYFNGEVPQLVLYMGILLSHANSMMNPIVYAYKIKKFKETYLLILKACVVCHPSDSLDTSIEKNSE

[1] = Blood clearance in Wistar rat at 1 mg/kg, iv and 3 mg/kg, po; type: ADME, organism-based; conditions: whole blood
Outline: (§2)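 Pharmacokinetics in Wistar rats, with intravenous dosing at 1 mg/kg in a vehicle of 1% DMSO and 99% plasma.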

[2] = Half life in Wistar rat at 1 mg/kg, iv and 3 mg/kg, po; type: ADME, organism-based; conditions: in vivo; outline: as §2
[3] = Oral bioavailability in Wistar rat at 3 mg/kg; type: ADME, organism-based; conditions: in vivo
Rattus norvegicus [4] = assay: Diuretic activity in Wistar rat assessed as urine volume at 0.3 mg/kg, iv administered after 7 days of acclimatization; type: functional, organism-based; design: dose 0.3 mg/kg
Outline: (§3)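 Wistar rats received compound intravenously in 1 ml/kg vehicle (40% PEG400, 60% Tris buffer), 6–8 animals per dose group, at doses between 0.1 and 3.0 mg/kg. Urine was collected at the cage bottom into collecting tubes, usually over 4 h. Volume was measured, and sodium and potassium were read by flame photometer.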

Rattus norvegicus [5] = assay: Natriuretic activity in Wistar rat assessed as increase in natriuresis at 0.1 mg/kg, iv administered after 7 days of acclimatization; type: functional, organism-based; design: dose 0.1 mg/kg; outline: as §3
Mus musculus [6] = assay: Anticonvulsant activity in mouse assessed as inhibition of maximal electroshock-induced convulsion at 30 mg/kg, iv by MES test; type: functional, organism-based; design: dose 30 mg/kg
Mus musculus [7] = assay: Anticonvulsant activity in mouse assessed as inhibition of pentylenetetrazole-induced convulsion at 30 mg/kg, iv; type: functional, organism-based; design: dose 30 mg/kg
[8] = Selectivity ratio of IC50 for adenosine A2B receptor to IC50 for adenosine A1 receptor

IC50 (Adenosine receptor A1)	IC50 (Adenosine receptor A2a)	IC50 (Adenosine receptor A2b)	SMILES	also measured
306 nM			COc1ccc(-c2c(C)nn(-c3ccccc3C)c2Nc2ccc(OC)cc2C(=O)O)cc1	
233 nM			COc1ccc(Nc2c(-c3ccc(OC)c(OC)c3)c(C)nn2-c2ccccc2C)c(C(=O)O)c1	
5.1 nM	> 50000 nM	> 50000 nM	Cc1ccc(Nc2c(-c3ccc4nccnc4c3)c(C)nn2-c2ccccc2C)c(C(=O)O)c1	
6.4 nM	> 50000 nM	> 50000 nM	CCc1ccccc1-n1nc(C)c(-c2ccc3nccnc3c2)c1Nc1ccc(OC)cc1C(=O)O	
27 nM			COc1ccc(Nc2c(-c3ccc4c(c3)OCCO4)c(C)nn2-c2ccccc2C)c(C(=O)O)c1	
568 nM			COc1ccc(Nc2c(-c3ccc(C)c(C)c3)c(C)nn2-c2ccccc2C)c(C(=O)O)c1	
1.39 nM			COc1ccc(Nc2c(-c3ccc(F)cc3)c(C)nn2-c2ccccc2C)c(C(=O)O)c1	
	> 50000 nM	> 50000 nM	Cc1ccccc1-n1nc(C)c(-c2cc(F)c3nccnc3c2)c1Nc1ccccc1C(=O)O	IC50 (Adenosine receptor A3): > 10000 nM; clearance [1]: 9.5 mL/min/kg; half-life [2]: 1.8 h; bioavailability [3]: 97%; Activity (Rattus norvegicus [4]): Active; Activity (Rattus norvegicus [5]): Active; Activity (Mus musculus [6]): inactive; Activity (Mus musculus [7]): inactive; Ratio IC50 [8]: > 83000
277 nM	> 50000 nM	> 50000 nM	Cc1ccccc1-n1ncc(-c2ccc3nccnc3c2)c1Nc1ccccc1C(=O)O	
40 nM			COc1ccc(Nc2c(-c3ccc(C(C)=O)cc3)c(C)nn2-c2ccccc2C)c(C(=O)O)c1	clearance [1]: 66.7 mL/min/kg; half-life [2]: 1.5 h; bioavailability [3]: 20%
3.2 nM	> 50000 nM	> 50000 nM	COc1ccc(Nc2c(-c3ccc4nccnc4c3)c(C)nn2-c2ccccc2C)c(C(=O)O)c1	IC50 (Adenosine receptor A3): 13000 nM; clearance [1]: 43.7 mL/min/kg; half-life [2]: 0.4 h; bioavailability [3]: 20%
2.8 nM	5500 nM	1100 nM	COc1ccc(Nc2c(-c3ccc4nccnc4c3)c(C)nn2-c2ccccc2)c(C(=O)O)c1	
435 nM	> 50000 nM	> 50000 nM	COc1ccc(Nc2c(-c3ccc4nccnc4c3)c(C)nn2C2CCCCC2)c(C(=O)O)c1	
8 nM	> 50000 nM	> 50000 nM	Cc1ccccc1-n1nc(C)c(-c2ccc3nccnc3c2)c1Nc1ccccc1C(=O)O	
231 nM			COc1ccc(Nc2c(-c3ccc4c(c3)OCO4)c(C)nn2-c2ccccc2C)c(C(=O)O)c1	
16 nM	> 50000 nM	> 50000 nM	Cc1ccccc1-n1nc(C)c(-c2ccc3nccnc3c2)c1Nc1ccc(Cl)cc1C(=O)O	
3.16 nM			COc1ccc(Nc2c(-c3ccc(C)cc3)c(C)nn2-c2ccccc2C)c(C(=O)O)c1	
294 nM			COc1ccc(Nc2c(-c3ccc(F)c(F)c3)c(C)nn2-c2ccccc2C)c(C(=O)O)c1	
9 nM	> 50000 nM	19000 nM	Cc1ccccc1-n1nc(C(F)(F)F)c(-c2ccc3nccnc3c2)c1Nc1ccccc1C(=O)O	
13 nM	> 50000 nM	> 50000 nM	CCc1nn(-c2ccccc2C)c(Nc2ccccc2C(=O)O)c1-c1ccc2nccnc2c1	
7.3 nM	> 50000 nM	> 50000 nM	COc1ccc(Nc2c(-c3ccc4nccnc4c3)c(C)nn2-c2ccccc2Cl)c(C(=O)O)c1	
